The source made the active and inactive calls. The calls are words filed in the database; no cut-off is given here.
Legend:
[1] = target: T1, Topoisomerase I (Bos taurus) (UniProt Q2HPH0); assay: Inhibition of calf thymus TOP1-mediated relaxation of supercoiled pBR322 DNA at 25 uM after 30 mins by agarose gel electrophoresis relative to camptothecin
T1 sequence (whole entry): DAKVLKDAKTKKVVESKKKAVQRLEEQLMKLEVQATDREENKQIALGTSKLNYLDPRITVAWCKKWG
How it was run: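 0.5 µg supercoiled pBR322 in buffer (10 mM Tris-HCl pH 7.5, 50 mM KCl, 5 mM MgCl2, BSA, DTT) with 1 unit calf thymus TOP1, with or without compound (0.2-125 µM), 30 min at 37 C. Run on 0.8% agarose/TBE at 4.6 V/cm for 1.5 h, gel red stained. Activity graded in bands (e.g. +++ 81-120%). At least two independent repeats.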

HCT-116 = assay: Cytotoxicity against human HCT116 cells assessed as growth inhibition after 72 hrs by MTT assay; type: functional; settings: HCT-116, 72 h
How it was run: (§1)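 Five-dose MTT growth assay, compounds predissolved in DMSO, 72 h exposure at 37 C. Cells kept in RPMI-1640 or DMEM, 37 C, 5% CO2, passage 3-6. MTT (1 mg/mL in PBS) added for 4 h, formazan dissolved in DMSO, OD 570 nm. GI50 (50% growth inhibition) by nonlinear regression. Means ± SD, at least three repeats.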

CCRF-CEM = assay: Cytotoxicity against human CCRF-CEM cells assessed as growth inhibition after 72 hrs by MTT assay; type: functional; how it was run: as §1
A549 = assay: Cytotoxicity against human A549 cells assessed as growth inhibition after 72 hrs by MTT assay; type: functional; settings: A549, 72 h; how it was run: as §1
Huh-7 = assay: Cytotoxicity against human HuH7 cells assessed as growth inhibition after 72 hrs by MTT assay; type: functional; settings: Huh-7, 72 h; how it was run: as §1
DU-145 = assay: Cytotoxicity against human DU145 cells assessed as growth inhibition after 72 hrs by MTT assay; type: functional; settings: DU-145, 72 h; how it was run: as §1
DNA [2] = assay: Induction of unwinding effect of Escherichia coli relaxed pBR322 DNA at 1 to 9 uM preincubated with DNA for 10 mins followed by excess calf thymus TOP1 addition and measured after 30 mins by agarose gel electrophoresis; type: nucleic-acid assay
How it was run: (§2)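 Compound (1, 3, 9 µM) preincubated with pBR322 DNA, supercoiled or relaxed, at room temperature for 10 min. Excess TOP1 then added and incubated 30 min at 37 C. Stopped with SDS/proteinase K. Ethidium bromide (0.3-1.2 mg/L) as positive control. Run on 0.8% agarose in TBE at 4.6 V/cm for 1.5 h, stained with gel red, UV visualized.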

DNA [3] = assay: Induction of unwinding effect of Escherichia coli supercoiled pBR322 DNA at 1 to 9 uM preincubated with DNA for 10 mins followed by excess calf thymus TOP1 addition and measured after 30 mins by agarose gel electrophoresis; type: nucleic-acid assay; how it was run: as §2

inhibition [1] [%]	Activity (DNA [2])	Activity (DNA [3])	Structure (SMILES)	GI50 (HCT-116) [µM]	GI50 (CCRF-CEM) [µM]	GI50 (A549) [µM]	GI50 (Huh-7) [µM]	GI50 (DU-145) [µM]
41 to 80			O=C1c2cccnc2C(=O)c2c1c(C(=O)OCCCN1CCCCC1)c1c(Cl)cccn21	5.15	5.35	0.89	1.32	1.73
41 to 80			CN(C)CCOC(=O)c1c2c(n3cccc(F)c13)C(=O)c1ncccc1C2=O	0.092	1.09	27.2	0.31	0.69
41 to 80			CN1CCN(CCCOC(=O)c2c3c(n4cccc(F)c24)C(=O)c2ncccc2C3=O)CC1	0.044	0.32	0.021	0.042	0.073
< 40			O=C1c2cccnc2C(=O)c2c1c(C(=O)OCCN1CCCC1)c1c(Cl)cccn21	10.2	48.2	5.39	2.25	1.58
41 to 80			O=C1c2cccnc2C(=O)c2c1c(C(=O)OCCN1CCOCC1)c1c(Cl)cccn21	28.6	61.3	48.6	30.3	29.5

More lines, now with the values behind:

Structure (SMILES)	inhibition [1] [%]	Activity (DNA [2])	Activity (DNA [3])	GI50 (HCT-116) [µM]	GI50 (CCRF-CEM) [µM]	GI50 (A549) [µM]	GI50 (Huh-7) [µM]	GI50 (DU-145) [µM]
O=C1c2cnncc2C(=O)c2c1c(C(=O)OCCN1CCOCC1)c1ccccn21	81 to 120	inactive	inactive	3.43	1.35	0.86	2.92	1.22
O=C1c2nccnc2C(=O)c2c1c(C(=O)OCCN1CCOCC1)c1ccccn21	41 to 80			13.2	1.61	8.52	7.33	2.55
CCOC(=O)c1c2c(n3ccccc13)C(=O)c1ncccc1C2=O	81 to 120	inactive	inactive	0.33	0.68	0.16	0.85	0.093
CN(C)CCCOC(=O)c1c2c(n3cccc(F)c13)C(=O)c1ncccc1C2=O	81 to 120	Active	Active	0.066	0.37	0.018	0.08	0.025
CCOC(=O)c1c2c(n3ccc(NC(=O)CCN(C)C)cc13)C(=O)c1ncccc1C2=O	41 to 80			1.75	0.29	19.6	1.65	2.27
CCOC(=O)c1c2c(n3ccc(NC(=O)CCN4CCCCC4)cc13)C(=O)c1ncccc1C2=O	81 to 120	inactive	inactive	1.43	0.11	2.65	1.15	3.12
